Activity calls are given as the source filed them. The rule behind the calls is not given here.
Tests used:
THP-1 [1] = assay: Antiinflammatory activity in human THP-1 cells assessed as blockade of caspase 1 p20 in LPS stimulation followed by pretreatment for 40 min before induced with nigericin for 40 min measured by western blot analysis; assay type: functional, cell-based; details: time 80.0 min
In short: (§1)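 PMA-differentiated THP-1 cells were primed with LPS, exposed to graded compound doses for 40 min, then given nigericin for 40 min. Supernatants were immunoblotted for IL-1β and caspase-1. Cell extracts were immunoblotted for NLRP3, pro-IL-1β and pro-caspase-1.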

THP-1 [2] = assay: Effect on TNFalpha expression in LPS-stimulated human THP-1 cells preincubated for 40 mins followed by LPS addition and measured after 3 hrs by Western blot analysis; assay type: functional, cell-based; details: time 220.0 min
In short: (§2)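 THP-1 cells were given compound for 40 min, then primed with LPS for 3 h. Medium supernatant was analysed for TNF-α. Cell extracts were immunoblotted for pro-IL-1β and NLRP3.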

THP-1 [3] = assay: Effect on IL-1beta expression in LPS-stimulated human THP-1 cells preincubated for 40 mins followed by LPS addition and measured after 3 hrs by Western blot analysis; assay type: functional, cell-based; details: time 220.0 min; in short: as §2
[4] = Half life in Sprague-Dawley rat at 10 mg/kg, iv measured up to 24 hrs by LC-MS/MS analysis; assay type: ADME, organism-based; details: in vivo
In short: (§3)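 Single doses given intravenously (10 mg/kg) or orally (10, 30, 90 mg/kg); plasma levels quantified by LC/MS/MS at multiple time points. Parameters reported as mean values: AUC0–t, CL, Cmax, T1/2, Tmax, and %F based on AUC.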

THP-1 [5] = assay: Effect on ASC oligomerization in LPS/nigericin stimulated human THP-1 cells assessed as ASC specks in LPS stimulation for 3 hrs followed by pretreatment for 40 min before induced with nigericin for 40 min by ASC and DAPI staining based immunofluorescent microscopy; assay type: functional, cell-based; details: time 80.0 min
In short: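 THP-1 cells were LPS-primed, treated with compound, then activated with nigericin. Endogenous ASC was visualized by immunofluorescence microscopy. The proportion of cells with ASC specks was counted, with NLRP3 KO THP-1 cells as comparison.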

[6] = target: NACHT, LRR and PYD domains-containing protein 3 (Homo sapiens) (UniProt Q96P20); assay: Inhibition of NLRP3 in human THP-1cells assessed as increase in thermal stability at 0.5 to 5 uM at 57 deg C measured by cellular thermal shift assay; details: dose 0.5-5 µM
THP-1 [7] = assay: Effect on TNFalpha expression in LPS-stimulated human THP-1 cells at 1 uM preincubated for 40 mins followed by LPS addition and measured after 3 hrs by Western blot analysis; assay type: functional, cell-based; details: time 220.0 min; in short: as §2
[8] = Half life in Sprague-Dawley rat at 90 mg/kg, po measured up to 24 hrs by LC-MS/MS analysis; assay type: ADME, organism-based; details: in vivo; in short: as §3
[9] = Clearance in Sprague-Dawley rat at 10 mg/kg, iv measured up to 24 hrs by LC-MS/MS analysis; assay type: ADME, organism-based; details: in vivo; in short: as §3
[10] = Oral bioavailability in Sprague-Dawley rat at 10 mg/kg measured up to 24 hrs by LC-MS/MS analysis; assay type: ADME, organism-based; details: in vivo; in short: as §3
[11] = Cmax in Sprague-Dawley rat at 90 mg/kg, po measured up to 24 hrs by LC-MS/MS analysis; assay type: ADME, organism-based; parameters: route oral, dose 90 mg/kg, time <=24; details: in vivo; in short: as §3
[12] = Tmax in Sprague-Dawley rat at 10 mg/kg, iv measured up to 24 hrs by LC-MS/MS analysis; assay type: ADME, organism-based; details: in vivo; in short: as §3
[13] = Oral bioavailability in Sprague-Dawley rat at 30 mg/kg measured up to 24 hrs by LC-MS/MS analysis; assay type: ADME, organism-based; details: in vivo; in short: as §3
[14] = target: T1, Interferon-inducible protein AIM2 (Homo sapiens) (UniProt O14862); assay: Inhibition of AIM2 inflammasome activation in LPS-induced human THP-1 cells at 1 uM for 40 mins followed by […] stimulation for 6 h by ELISA; assay type: cell-based; details: time 400.0 min
T1 sequence (whole entry): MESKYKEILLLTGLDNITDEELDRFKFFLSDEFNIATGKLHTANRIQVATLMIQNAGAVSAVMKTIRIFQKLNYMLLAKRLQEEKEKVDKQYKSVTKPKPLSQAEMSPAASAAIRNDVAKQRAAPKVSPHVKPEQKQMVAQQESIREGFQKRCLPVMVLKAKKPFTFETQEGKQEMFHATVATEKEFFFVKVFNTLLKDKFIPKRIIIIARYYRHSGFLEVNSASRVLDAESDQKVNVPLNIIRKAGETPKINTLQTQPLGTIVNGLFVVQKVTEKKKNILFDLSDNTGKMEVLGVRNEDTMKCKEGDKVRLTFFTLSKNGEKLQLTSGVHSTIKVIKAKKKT

[15] = Cmax in Sprague-Dawley rat at 30 mg/kg, po measured up to 24 hrs by LC-MS/MS analysis; assay type: ADME, organism-based; parameters: route oral, dose 30 mg/kg, time <=24; details: in vivo; in short: as §3
[16] = target: NLR family CARD domain-containing protein 4 (Homo sapiens) (UniProt Q9NPP4); assay: Inhibition of NLRC4 inflammasome activation in LPS-induced human THP-1 cells at 1 uM for 40 mins followed by flagellin stimulation for 6 h by ELISA; assay type: cell-based; details: time 400.0 min
THP-1 [17] = assay: Effect on NLRP3 expression in LPS-stimulated human THP-1 cells at 1 uM preincubated for 40 mins followed by LPS stimulation and measured after 3 hrs by Western blot analysis; assay type: functional, cell-based; in short: as §2
THP-1 [18] = assay: Effect on NLRP3 expression in LPS-stimulated human THP-1 cells preincubated for 40 mins followed by LPS addition and measured after 3 hrs by Western blot analysis; assay type: functional, cell-based; details: time 220.0 min; in short: as §2
[19] = AUC (0 to t) in Sprague-Dawley rat at 10 mg/kg, po measured up to 24 hrs by LC-MS/MS analysis; assay type: ADME, organism-based; parameters: route oral, dose 10 mg/kg, time <=24; details: in vivo; in short: as §3
[20] = Oral bioavailability in Sprague-Dawley rat at 90 mg/kg measured up to 24 hrs by LC-MS/MS analysis; assay type: ADME, organism-based; details: in vivo; in short: as §3
[21] = target: NLR family CARD domain-containing protein 4 (Homo sapiens) (UniProt Q9NPP4); assay: Inhibition of NLRC4 inflammasome activation in LPS-induced human THP-1 cells at 3 to 5uM for 40 mins followed by flagellin stimulation for 6 h by ELISA; assay type: cell-based
[22] = Cmax in Sprague-Dawley rat at 10 mg/kg, po measured up to 24 hrs by LC-MS/MS analysis; assay type: ADME, organism-based; parameters: route oral, dose 10 mg/kg, time <=24; details: in vivo; in short: as §3
[23] = Tmax in Sprague-Dawley rat at 10 mg/kg, po measured up to 24 hrs by LC-MS/MS analysis; assay type: ADME, organism-based; details: in vivo; in short: as §3
[24] = AUC (0 to t) in Sprague-Dawley rat at 90 mg/kg, po measured up to 24 hrs by LC-MS/MS analysis; assay type: ADME, organism-based; parameters: route oral, dose 90 mg/kg, time <=24; details: in vivo; in short: as §3
[25] = AUC (0 to t) in Sprague-Dawley rat at 10 mg/kg, iv measured up to 24 hrs by LC-MS/MS analysis; assay type: ADME, organism-based; parameters: route intravenous, dose 10 mg/kg, time <=24; details: in vivo; in short: as §3
[26] = Tmax in Sprague-Dawley rat at 90 mg/kg, po measured up to 24 hrs by LC-MS/MS analysis; assay type: ADME, organism-based; details: in vivo; in short: as §3
[27] = target: NACHT, LRR and PYD domains-containing protein 3 (Homo sapiens) (UniProt Q96P20); assay: Inhibition of NLRP3 inflammasome activation in LPS/nigericin-treated human THP-1 cells assessed as blockade of […] caspase 1 p20 in LPS stimulation followed by pretreatment for 40 min before induced with nigericin for 40 min measured by western blot analysis; assay type: cell-based; details: time 80.0 min; in short: as §1
[28] = target: NACHT, LRR and PYD domains-containing protein 3 (Homo sapiens) (UniProt Q96P20); assay: Binding affinity to NLRP3 in LPS stimulated human THP-1cells assessed as prevention of pronase-mediated protein degradation at 0.01 to 1mM incubated 50 mins before pronase treatment by label-free DARTS assay
In short: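 Drug affinity responsive target stability: THP-1 lysates were incubated with compound (0.01–1 mM), then digested with pronase. NLRP3 remaining was detected by immunoblot.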

Sequence of NACHT, LRR and PYD domains-containing protein 3 (Homo sapiens) (Q96P20 whole entry, the tested form may be a part): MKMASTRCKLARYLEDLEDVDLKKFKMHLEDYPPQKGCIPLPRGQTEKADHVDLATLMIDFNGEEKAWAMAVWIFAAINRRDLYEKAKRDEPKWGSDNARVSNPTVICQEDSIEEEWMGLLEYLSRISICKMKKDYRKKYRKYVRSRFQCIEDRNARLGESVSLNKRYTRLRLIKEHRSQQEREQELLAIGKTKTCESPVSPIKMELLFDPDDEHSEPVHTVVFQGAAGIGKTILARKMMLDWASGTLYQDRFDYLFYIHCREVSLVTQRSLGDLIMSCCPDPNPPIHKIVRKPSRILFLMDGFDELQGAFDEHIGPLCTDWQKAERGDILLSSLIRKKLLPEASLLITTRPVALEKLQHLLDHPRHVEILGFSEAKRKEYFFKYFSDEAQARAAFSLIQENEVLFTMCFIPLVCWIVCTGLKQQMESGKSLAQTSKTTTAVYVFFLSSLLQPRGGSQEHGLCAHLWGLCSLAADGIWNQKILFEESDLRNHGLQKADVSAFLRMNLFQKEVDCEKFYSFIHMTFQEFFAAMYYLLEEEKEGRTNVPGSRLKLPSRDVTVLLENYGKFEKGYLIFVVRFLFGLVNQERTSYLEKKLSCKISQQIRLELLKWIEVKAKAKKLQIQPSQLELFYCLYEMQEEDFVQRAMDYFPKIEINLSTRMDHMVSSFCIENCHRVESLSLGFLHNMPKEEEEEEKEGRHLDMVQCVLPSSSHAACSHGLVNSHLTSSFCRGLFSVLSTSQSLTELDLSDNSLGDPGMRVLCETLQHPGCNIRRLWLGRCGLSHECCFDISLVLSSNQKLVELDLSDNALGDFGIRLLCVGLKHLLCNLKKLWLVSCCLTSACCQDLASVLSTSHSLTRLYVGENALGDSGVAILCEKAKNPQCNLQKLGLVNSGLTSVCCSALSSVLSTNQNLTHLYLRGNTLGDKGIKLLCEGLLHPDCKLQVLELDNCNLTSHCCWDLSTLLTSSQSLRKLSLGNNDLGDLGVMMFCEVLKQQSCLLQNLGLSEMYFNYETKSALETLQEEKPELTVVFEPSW
Sequence of NLR family CARD domain-containing protein 4 (Homo sapiens) (Q9NPP4 whole entry, the tested form may be a part): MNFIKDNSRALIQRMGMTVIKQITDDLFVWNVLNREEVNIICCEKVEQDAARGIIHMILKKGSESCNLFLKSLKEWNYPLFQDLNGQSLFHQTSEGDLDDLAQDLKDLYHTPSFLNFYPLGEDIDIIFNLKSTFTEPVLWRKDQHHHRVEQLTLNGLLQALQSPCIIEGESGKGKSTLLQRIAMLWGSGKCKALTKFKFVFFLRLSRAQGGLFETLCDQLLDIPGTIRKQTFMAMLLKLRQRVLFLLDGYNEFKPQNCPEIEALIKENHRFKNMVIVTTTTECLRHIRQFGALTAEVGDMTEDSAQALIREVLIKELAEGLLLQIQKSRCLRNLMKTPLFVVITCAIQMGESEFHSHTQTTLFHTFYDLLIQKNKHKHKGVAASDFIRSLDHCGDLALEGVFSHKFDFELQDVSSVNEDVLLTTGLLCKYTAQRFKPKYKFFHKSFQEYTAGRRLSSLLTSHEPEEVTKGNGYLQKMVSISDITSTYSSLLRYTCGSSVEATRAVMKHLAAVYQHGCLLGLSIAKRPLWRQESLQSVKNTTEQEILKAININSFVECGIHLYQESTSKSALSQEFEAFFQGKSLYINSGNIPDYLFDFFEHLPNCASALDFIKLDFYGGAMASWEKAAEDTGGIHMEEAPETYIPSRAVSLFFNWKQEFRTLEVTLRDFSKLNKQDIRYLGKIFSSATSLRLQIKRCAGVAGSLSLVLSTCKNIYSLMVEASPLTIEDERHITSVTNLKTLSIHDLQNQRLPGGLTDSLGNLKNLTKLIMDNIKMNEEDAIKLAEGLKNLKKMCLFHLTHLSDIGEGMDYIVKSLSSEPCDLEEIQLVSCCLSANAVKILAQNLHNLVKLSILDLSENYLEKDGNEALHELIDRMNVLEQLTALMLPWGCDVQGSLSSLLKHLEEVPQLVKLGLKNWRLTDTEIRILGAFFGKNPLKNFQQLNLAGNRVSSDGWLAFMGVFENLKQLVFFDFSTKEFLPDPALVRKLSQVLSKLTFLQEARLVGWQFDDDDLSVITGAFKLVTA

In the case of COc1cc(/C=C/C(=O)c2ccc(F)cc2)c(OC)cc1Br, the Activity (THP-1 [1]) was “Dose-Dependent Effect”, the Activity (THP-1 [2]) was “inactive” and the Activity (THP-1 [3]) was “inactive”. For the same molecule, the half-life [4] was 3.13 h, the Activity (THP-1 [5]) was “Active” and the inhibition [6] was “Dose-Dependent Effect”. The Activity (THP-1 [7]) was “inactive”, the half-life [8] was 6.08 h and the CL [9] was 2229.2 mL/min/kg. The bioavailability [10] was 13.8%, the Cmax [11] was 13.6 ng/mL and the Tmax [12] was 6.6 min. The bioavailability [13] was 4.99%, the inhibition [14] was “inactive” and the Cmax [15] was 16.4 ng/mL. The inhibition [16] was “inactive”, the Activity (THP-1 [17]) was “inactive” and the Activity (THP-1 [18]) was “inactive”. For the same molecule, the AUCt [19] was 14.6 ng·h/mL, the bioavailability [20] was 2.47% and the inhibition [21] was “Dose-Dependent Effect”. The Cmax [22] was 3.35 ng/mL, the Tmax [23] was 2.11 h and the AUC(0-t) at 24 h [24] was 23.5 ng·h/mL. The AUC(0-t) at 24 h [25] was 106 ng·h/mL, the Tmax [26] was 4.21 h and the inhibition [27] was “inactive”. For the same molecule, the Activity [28] was “Dose-Dependent Effect”.

— ChEMBL document CHEMBL5036380, “New Highly Potent NLRP3 Inhibitors: Furanochalcone Velutone F Analogues” (ACS Med Chem Lett, 2022)
